Data on 12 compounds can be found in ChEMBL document CHEMBL1212871, “Lipophilic phenolic antioxidants: correlation between antioxidant profile, partition coefficients and redox properties” (Bioorg Med Chem, 2010).

The nature of data set [1]: Redox potential at pH 7.3 by differential pulse and cyclic voltametry. The class given is physicochemical. The essentials:
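Glassy carbon working electrode, potentials vs Ag/AgCl. 0.1 mM compound (diluted from 10 mM ethanol stock) in pH 7.3 phosphate supporting electrolyte, made from 0.2 M K2HPO4 and KH2PO4. Differential pulse voltammetry was run at 5 mV s^-1. Cyclic voltammetry was run at 50 mV s^-1, with scan rates of 10–100 mV s^-1 also examined.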

Data set [2] in a line: Antioxidant activity assessed as inhibition of AAPH-induced lipid peroxidation in liposomes measured as Trolox equivalent antioxidant capacity. The class given is functional. The following applies: Liposome. The essentials: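 Egg phosphatidylcholine LUVs (0.80 mM final) holding a radical-sensitive fluorescent probe were mixed with polyphenol (1.50, 7.50, 15.00 µM final; 1.5% ethanol) and shaken 10 min at 37 °C. Peroxidation was then started with 15.00 mM AAPH. Fluorescence (ex 360/40, em 460/40 nm) was read at 37 °C for 3 h. TEAC = (AUC compound − AUC control)/(AUC Trolox − AUC control). Run in duplicate.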

Data set [3] can be described thus: Antioxidant activity assessed as ratio of IC50 for Trolox to compound for ABTS radical scavenging activity after 5 mins by TEAC assay. The class given is functional. The method, boiled down: (§1)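 Six ethanolic compound solutions (1.5 × 10^-5 to 15 × 10^-5 M) were made in duplicate, and 20 µL of each was added to 180 µL ABTS•+ in quadruplicate. Absorbance was read every 5 min over 20 min; ethanol blank = 100% radical. Radical % against concentration at 5 or 20 min was fitted by second-degree polynomial through 100%. TEAC = Trolox IC50 / compound concentration giving 50% bleaching.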

The nature of data set [4]: Antioxidant activity assessed as ratio of IC50 for Trolox to compound for ABTS radical scavenging activity after 20 mins by TEAC assay. The class given is functional. The essentials:
as §1

In data set [5] the test system is Radical scavenging activity. Nature of the data set: Antioxidant activity assessed as ratio of IC50 for Trolox to compound for DPPH radical scavenging activity by TEAC assay. Format: functional. The essentials:
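DPPH• (180 µL) received 20 µL ethanolic compound, six concentrations of 1.5 × 10^-5 to 15 × 10^-5 M, prepared in duplicate and assayed in quadruplicate. Absorbance was read every minute for 10 min, then every 5 min for 50 min; ethanol blank = 100% radical. 60-min data were fitted by second-degree polynomial through 100%. TEAC = Trolox IC50 / compound concentration giving 50% bleaching.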
Background: DPPH is a stable violet radical that fades when it is reduced.

In turn, `CCCCCCOC(=O)CCc1ccc(O)c(OC)c1` [HEXYLHYDROFERULATE] had a Redox potential in data set [1] of 0.434 V. Further, the Ratio in data set [2] was 0.57.
`O=C(O)/C=C/c1ccc(O)c(O)c1` [CAFFEIC ACID]: the Redox potential in data set [1] was found to be 0.183 V. The Ratio in data set [2] is 2.23. Also, the Ratio IC50 in data set [3] amounted to 1.14; in data set [4], 1.27; in data set [5], 1.29.
The corresponding values for `CCCCCCOC(=O)/C=C/c1ccc(O)c(O)c1` [HEXYLCAFFEATE] are 0.175 V, 3.55, 0.91, 0.93 and 0.97.
Turning to `COc1cc(/C=C/C(=O)O)ccc1O` [FERULATE], the Redox potential in data set [1] was 0.35 V. In data set [2], the Ratio amounted to 0.79.
Compound `O=C(O)CCc1ccc(O)c(O)c1` [DIHYDROCAFFEIC ACID] displayed a Redox potential in data set [1] of 0.139 V. Also, in data set [2], the Ratio worked out at 1.75. Also, the Ratio IC50 in data set [3] came out at 1.16; in data set [4] it was 1.41; in data set [5], 2.05.
Regarding `CCCCCCNC(=O)/C=C/c1ccc(O)c(O)c1` [CAFFEOYLHEXYLAMIDE], the Redox potential in data set [1] came to 0.162 V. Also, in data set [2], the Ratio came to 2.41. Moreover, the Ratio IC50 in data set [3] was found to be 1.04; in data set [4], 1.05; in data set [5], 1.11.
The corresponding values for `CCCCCCNC(=O)CCc1ccc(O)c(O)c1` [HYDROCAFFEOYLHEXYLAMIDE] are 0.125 V, 2.08, 1.01, 1.02 and 1.
Take `COc1cc(CCC(=O)O)ccc1O` [DIHYDROFERULIC ACID]: the Redox potential in data set [1] is 0.41 V. Also, the Ratio in data set [2] stood at 0.22.
The like results for `CCCCCCNC(=O)/C=C/c1ccc(O)c(OC)c1` [FERULOYLHEXYLAMIDE] were, in that order, 0.322 V and 1.22.
The corresponding values for `CCCCCCOC(=O)/C=C/c1ccc(O)c(OC)c1` [HEXYLFERULATE] are 0.328 V and 1.13.
The like results for `CCCCCCNC(=O)CCc1ccc(O)c(OC)c1` [HYDROFERULOYLHEXYLAMIDE] were, in that order, 0.388 V and 0.68.
`CCCCCCOC(=O)CCc1ccc(O)c(O)c1` [HEXYLHYDROCAFFEATE] displayed a Redox potential in data set [1] of 0.125 V. In data set [2], the Ratio is 3.49. Moreover, the Ratio IC50 in data set [3] was 0.96; in data set [4], 0.96; in data set [5], 0.99.
